Laboratory results from ChEMBL document CHEMBL1817567, “Design of benzimidazole- and benzoxazole-2-thione derivatives as inhibitors of bacterial hyaluronan lyase” (Eur J Med Chem, 2011).
In brackets after ≈: the same amount, converted by molar mass. Activity calls are given as the source filed them. The rule behind the calls is not given here.

Key:
[1] = molecular target: T1, Hyaluronidase (Bos taurus) (UniProt Q8SQG8+Q5E985); test: Inhibition of bovine testes hyaluronidase at 130 uM after 30 mins at pH 5 by turbidimetric analysis; type: protein assay
[2] = molecular target: T1, Hyaluronidase (Bos taurus); test: Inhibition of bovine testes hyaluronidase at 49 uM after 30 mins at pH 5 by turbidimetric analysis; type: protein assay
[3] = molecular target: T1, Hyaluronidase (Bos taurus); test: Inhibition of bovine testes hyaluronidase at 150 uM after 30 mins at pH 5 by turbidimetric analysis; type: protein assay
[4] = molecular target: T1, Hyaluronidase (Bos taurus); test: Inhibition of bovine testes hyaluronidase at 380 uM after 30 mins at pH 5 by turbidimetric analysis; type: protein assay
[5] = molecular target: T1, Hyaluronidase (Bos taurus); test: Inhibition of bovine testes hyaluronidase at 4200 uM after 30 mins at pH 5 by turbidimetric analysis; type: protein assay
[6] = molecular target: T1, Hyaluronidase (Bos taurus); test: Inhibition of bovine testes hyaluronidase at 460 uM after 30 mins at pH 5 by turbidimetric analysis; type: protein assay
[7] = molecular target: T1, Hyaluronidase (Bos taurus); test: Inhibition of bovine testes hyaluronidase at 3800 uM after 30 mins at pH 5 by turbidimetric analysis; type: protein assay
[8] = molecular target: T1, Hyaluronidase (Bos taurus); test: Inhibition of bovine testes hyaluronidase at 170 uM after 30 mins at pH 5 by turbidimetric analysis; type: protein assay
[9] = molecular target: T1, Hyaluronidase (Bos taurus); test: Inhibition of bovine testes hyaluronidase at 400 uM after 30 mins at pH 5 by turbidimetric analysis; type: protein assay
[10] = molecular target: T1, Hyaluronidase (Bos taurus); test: Inhibition of bovine testes hyaluronidase at 2000 uM after 30 mins at pH 5 by turbidimetric analysis; type: protein assay
[11] = molecular target: T1, Hyaluronidase (Bos taurus); test: Inhibition of bovine testes hyaluronidase at 63 uM after 30 mins at pH 5 by turbidimetric analysis; type: protein assay
[12] = molecular target: T1, Hyaluronidase (Bos taurus); test: Inhibition of bovine testes hyaluronidase at 80 uM after 30 mins at pH 5 by turbidimetric analysis; type: protein assay
[13] = Inhibition of Streptococcus agalactiae 4755 hyaluronidase at pH 5.0 after 30 mins by turbidimetric analysis
Procedure, shortened: (§1)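 SagHyal4755 (2.9 ng) with BSA and hyaluronan (2 mg/ml stock) in citrate–phosphate/NaCl buffer pH 5.0, 3.8% DMSO final, 30 min at 37 °C. Stopped by alkaline 2.5% CTAB, then 20 min at 25 °C. Residual-substrate turbidity read at 600 nm; no-inhibitor sample = 100%, no-enzyme sample = 0% activity. Enzyme-free compound controls were run.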

[14] = molecular target: T1, Hyaluronidase (Bos taurus); test: Inhibition of bovine testes hyaluronidase at 180 uM after 30 mins at pH 5 by turbidimetric analysis; type: protein assay
[15] = molecular target: T1, Hyaluronidase (Bos taurus); test: Inhibition of bovine testes hyaluronidase at 190 uM after 30 mins at pH 5 by turbidimetric analysis; type: protein assay
[16] = molecular target: T1, Hyaluronidase (Bos taurus); test: Inhibition of bovine testes hyaluronidase at 200 uM after 30 mins at pH 5 by turbidimetric analysis; type: protein assay
[17] = molecular target: T1, Hyaluronidase (Bos taurus); test: Inhibition of bovine testes hyaluronidase at 100 uM after 30 mins at pH 5 by turbidimetric analysis; type: protein assay
[18] = Inhibition of Streptococcus agalactiae 4755 hyaluronidase at pH 7.4 after 3 hrs by turbidimetric analysis
Procedure, shortened: (§2)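 Same turbidimetric hyaluronan-lyase assay at pH 7.4 (citrate–phosphate/NaCl): SagHyal4755 2.9 ng, hyaluronan (2 mg/ml stock), BSA, 3.8% DMSO final, 3 h at 37 °C. CTAB (2.5%, in 0.5 M NaOH) precipitation, 20 min at 25 °C, A600. Activity scaled between no-inhibitor and no-enzyme samples.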

[19] = Aqueous solubility of the compound in water; type: physicochemical
Procedure, shortened: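 Turbidity at 600 nm of test compound in DMSO added to citrate–phosphate buffer (pH 5 and pH 7.4), water and BSA (0.2 mg/ml stock), at various concentrations, read against a water reference. Enzyme testing used only concentrations showing no turbidity.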

[20] = system: Streptococcus agalactiae; test: Inhibition of Streptococcus agalactiae 4755 hyaluronidase at 100 uM after 30 mins at pH 5.0 by turbidimetric analysis; procedure, shortened: as §1
[21] = Inhibition of Streptococcus agalactiae 4755 hyaluronidase at pH 7.4; procedure, shortened: as §2

Structure (SMILES)	inhibition [1]	inhibition [2]	inhibition [3]	inhibition [4]	inhibition [5]	inhibition [6]	inhibition [7]	inhibition [8]	inhibition [9]	inhibition [10]	inhibition [11]	inhibition [12]	IC50 [13]	inhibition [14]	inhibition [15]	inhibition [16]	inhibition [17]	IC50 [18]	IC50 [21]	other results
O=C1O[C@H]([C@@H](O)CO)C(O)=C1O [ASCORBIC ACID]	inactive	inactive	inactive	inactive	inactive	inactive	inactive	inactive	inactive	inactive	inactive	inactive	6100 µM	inactive	inactive	inactive	inactive	–	–	–
O=C(OCc1ccccc1)n1c(=S)oc2ccccc21	inactive	inactive	inactive	inactive	inactive	inactive	inactive	inactive	inactive	inactive	inactive	inactive	–	inactive	inactive	inactive	inactive	556 µM	–	solubility [19]: 100 µM (≈ 28.5 µg/mL); inhibition [20]: inactive
CCC(=O)n1c(=S)oc2ccccc21	inactive	inactive	inactive	inactive	inactive	inactive	inactive	inactive	inactive	inactive	inactive	inactive	128 µM	inactive	inactive	inactive	inactive	48 µM	–	–
Sc1nc2ccccc2[nH]1 [2-MERCAPTOBENZIMIDAZOLE]	inactive	inactive	inactive	inactive	inactive	inactive	inactive	inactive	inactive	inactive	inactive	inactive	1150 µM	inactive	inactive	inactive	inactive	1860 µM	–	–
O=C(COc1ccccc1)n1c(=S)oc2ccccc21	inactive	inactive	inactive	inactive	inactive	inactive	inactive	inactive	inactive	inactive	inactive	inactive	213 µM	inactive	inactive	inactive	inactive	62 µM	–	–
Cc1c(-c2ccc(O)cc2)[nH]c2ccc(O)cc12	–	–	–	–	–	–	–	–	–	–	–	–	–	–	–	–	–	–	280 µM	–
Cc1c(-c2ccc(O)cc2)n(C)c2ccc(O)cc12	–	–	–	–	–	–	–	–	–	–	–	–	–	–	–	–	–	–	220 µM	–
CCCn1c(-c2ccc(O)cc2)c(C)c2cc(O)ccc21	–	–	–	–	–	–	–	–	–	–	–	–	–	–	–	–	–	–	160 µM	–
O=C(CCCc1ccccc1)n1c(=S)oc2ccccc21	inactive	inactive	inactive	inactive	inactive	inactive	inactive	inactive	inactive	inactive	inactive	inactive	–	inactive	inactive	inactive	inactive	19 µM	–	solubility [19]: 100 µM (≈ 29.7 µg/mL); inhibition [20]: 47%
CCCCCn1c(-c2ccc(O)cc2)c(C)c2cc(O)ccc21	–	–	–	–	–	–	–	–	–	–	–	–	–	–	–	–	–	–	36 µM	–
CC(=O)n1c(=S)n(C(C)=O)c2ccccc21	inactive	inactive	inactive	inactive	inactive	inactive	inactive	inactive	inactive	inactive	inactive	inactive	160 µM	inactive	inactive	inactive	inactive	5 µM	5 µM	–

Continued, in another order:

inhibition [1]	inhibition [2]	inhibition [3]	inhibition [4]	inhibition [5]	inhibition [6]	inhibition [7]	inhibition [8]	inhibition [9]	inhibition [10]	inhibition [11]	inhibition [12]	IC50 [13]	inhibition [14]	inhibition [15]	inhibition [16]	inhibition [17]	IC50 [18]	IC50 [21]	Structure (SMILES)	other results
inactive	inactive	inactive	inactive	inactive	inactive	inactive	inactive	inactive	inactive	inactive	inactive	227 µM	inactive	inactive	inactive	inactive	20 µM	–	O=C(CCC1CCCCC1)n1c(=S)oc2ccccc21	–
inactive	inactive	inactive	inactive	inactive	inactive	inactive	inactive	inactive	inactive	inactive	inactive	125 µM	inactive	inactive	inactive	inactive	42 µM	–	CC(=O)n1c(=S)oc2ccccc21	–
inactive	inactive	inactive	inactive	inactive	inactive	inactive	inactive	inactive	inactive	inactive	inactive	260 µM	inactive	inactive	inactive	inactive	69 µM	–	O=C(Cc1ccccc1)n1c(=S)oc2ccccc21	–
–	–	–	–	–	–	–	–	–	–	–	–	–	–	–	–	–	–	12 µM	CCCCCCCn1c(-c2ccc(O)cc2)c(C)c2cc(O)ccc21	–
inactive	inactive	inactive	inactive	inactive	inactive	inactive	inactive	inactive	inactive	inactive	inactive	–	inactive	inactive	inactive	inactive	25 µM	–	CCCCCCCCCC(=O)n1c(=S)oc2ccccc21	solubility [19]: 100 µM (≈ 30.5 µg/mL); inhibition [20]: 41%
inactive	inactive	inactive	inactive	inactive	inactive	inactive	inactive	inactive	inactive	inactive	inactive	15 µM	inactive	inactive	inactive	inactive	24 µM	–	O=C(CCc1ccccc1)n1c(=S)oc2ccccc21	–
